Measured values of several laboratories.
Target: Insulin receptor-related protein (INSRR, Homo sapiens, UniProt P14616)

SMILES | effect on | method | tested at | remaining binding
O=C(NCCCC1CCCCC1)c1ccc(CNC(=O)c2cnn(-c3ccccc3)c2C(F)(F)F)cc1 | cell-free assay | competition with immobilised ligand | 0.1 µM | 100%
COc1ccnn2ncc(-c3ccnc(N(C)C)n3)c12 | binding |  | 1 µM | 99%
CCN1CCN(Cc2ccc(C(=O)Nc3ccc(C)c(Oc4ccc5c(c4)CC(=O)N5)c3)cc2C(F)(F)F)CC1 | binding | competition with immobilised ligand | 1 µM | 93%
N[C@@H]1CCN(c2nccc(-c3cnn4ncccc34)n2)C1 | binding |  | 1 µM | 100%
C[C@@H]1CN(c2cc(-c3nn(C)c4ccc(OC5(C)CC5)cc34)ncn2)C[C@H](C)O1 | cell-free assay | competition with immobilised ligand | 1 µM | 91%
CNC(=O)[C@@H]1CC[C@@H](n2c(-c3ccc4cnccc4c3)nc3ccc(C(=O)NCc4cccc(C(N)=O)c4)cc32)C1 | binding | competition with immobilised ligand | 1 µM | 92%
C[C@@H](c1ccc(-n2cnc3c(N)ncnc32)cc1)N1CCc2nn(C)c(Cc3ccccc3)c2C1=O | binding | competition with immobilised ligand | 0.1 µM | 91%
CNC(=O)Nc1ccc2c(c1)CC[C@@]21OC(=O)N(CC(=O)N(Cc2ccc(F)cc2)[C@@H](C)C(F)(F)F)C1=O | cell-free assay | competition with immobilised ligand | 1 µM | 96%
COc1cnc(Nc2cccc(S(N)(=O)=O)c2)nc1N1CCN(c2ccccc2)CC1 | binding | competition with immobilised ligand | 1 µM | 100%
C[C@H]1CCN(c2nccc(-c3cnn4ncccc34)n2)C1 | binding |  | 1 µM | 98%
O=C(Nc1c[nH]nc1C(=O)NC1CCNCC1)c1cc(F)cc(F)c1 | binding | competition with immobilised ligand | 1 µM | 92%
O=C(c1ccc(Nc2ncc(Cl)c(-c3cc4ccccc4s3)n2)cc1)N1CCC(N2CCCC2)CC1 | binding | competition with immobilised ligand | 1 µM | 25%
CNCc1ccccc1-c1csc([C@@H](C)Nc2nc(C)nc3cc(OC)c(OC)cc23)c1 | cell-free assay | competition with immobilised ligand | 1 µM | 95%
CN(C)c1ncc(F)c(-c2cnn3ncccc23)n1 | binding |  | 1 µM | 100%
FC(F)(F)Oc1cccc(-c2cnc3ccc(-c4ccncc4)nn23)c1 | cell-free assay | competition with immobilised ligand | 5 µM | 96%
O=C1CCc2cc(Nc3cc(OC4CCOCC4)c([N+](=O)[O-])cc3Cl)ccc2N1 | cell-free assay | competition with immobilised ligand | 1 µM | 100%
O=C(NCCCN1CCOCC1)c1ccc(Nc2ncc(Cl)c(-c3ccc(Cl)s3)n2)cc1 | binding | competition with immobilised ligand | 1 µM | 59%
c1cnn2ncc(-c3ccnc(N4CCC45COC5)n3)c2c1 | binding |  | 1 µM | 93%
O=C(c1ccc(Nc2ncc(Cl)c(-c3ccc(Cl)s3)n2)cc1)N1CCC(N2CCCC2)CC1 | binding | competition with immobilised ligand | 1 µM | 23%
COc1cc(-c2cn(C3CCc4ccccc4N(CC(F)(F)F)C3=O)nn2)ccc1-n1ccc(C)n1 (stereo not shown) | cell-free assay | competition with immobilised ligand | 1 µM | 100%
CN(C)c1nccc(-c2cnc3ncccn23)n1 | binding |  | 1 µM | 82%
C=CC(=O)N1CCC(C(=O)NCC(=O)N2CCN(c3nc(-c4cnc(N)nc4C(F)F)nc(N4CCOCC4)n3)CC2)CC1 | binding | competition with immobilised ligand | 1 µM | 96%
